From ChEMBL document CHEMBL1154234, “Cytotoxic constituents of Soymida febrifuga from Myanmar” (J Nat Prod, 2009)

Assays:
Type in all cases: functional, cell-based
[1] = system: PANC-1; test: Cytotoxicity against human PANC1 cells in nutrient-deprived condition after 24 hrs by WST8 assay
How it was run: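 PANC-1 seeded 2 × 10^4/well in DMEM, 24 h at 37 °C, 5% CO2; washed with PBS and switched to nutrient-deprived medium (or DMEM) with serial dilutions for 24 h. After PBS wash, DMEM with 10% WST-8 added for 3 h, absorbance at 450 nm. Viability vs blank and untreated control from three wells; PC50 reported.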

[2] = system: HT-1080; test: Cytotoxicity against human HT1080 cells after 72 hrs by MTT assay; settings: HT-1080, 72 h
How it was run: (§1)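 Cells grown in MEMR with 10% FBS, 0.1% NaHCO3 and 1% antibiotic antimycotic; seeded 2 × 10^3/well and left 24 h at 37 °C, 5% CO2 to attach. Graded concentrations then added in medium for 72 h; MTT (0.5 mg/mL) for 2 h, formazan taken up in DMSO, absorbance at 550 nm. IC50 from means of three wells.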

[3] = system: A549; test: Cytotoxicity against human A549 cells after 72 hrs by MTT assay; settings: A549, 72 h; how it was run: as §1
[4] = system: HeLa; test: Cytotoxicity against human HeLa cells after 72 hrs by MTT assay; how it was run: as §1
[5] = Cytotoxicity against mouse Colon 26-L5 cells after 72 hrs by MTT assay
How it was run: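 Murine colon 26-L5 cells kept in RPMI 1640 with 10% FBS, 0.1% NaHCO3, 1% antibiotic antimycotic. Plated at 2 × 10^3/well, 24 h attachment at 37 °C, 5% CO2, then varying concentrations for 72 h. Read-out: MTT (0.5 mg/mL) 2 h, DMSO extraction, 550 nm; IC50 from means of three wells.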

[6] = Cytotoxicity against mouse B16-BL6 cells after 72 hrs by MTT assay; settings: B16-BL6, 72 h; how it was run: as §1

Structure (SMILES) | PC50 [1] | IC50 [2] | IC50 [3] | IC50 [4] | IC50 [5] | IC50 [6] | PC50 ([1]; Homo sapiens, PANC-1, 24 h)
Cc1c(O)ccc2c1O[C@@H](c1ccc(O)cc1)CC2 | 85.8 µM | 24.1 µM | 39.7 µM | 89.2 µM | 40.2 µM | 98.9 µM | –
COc1ccc(C(=O)CCc2c(OC)cc(O)cc2OC)cc1 | 85.7 µM | > 100 µM | > 100 µM | > 100 µM | 68.1 µM | 70.1 µM | –
COc1cc(O)cc2c1OC[C@H](Cc1ccc(O)cc1)C2 | >100 µM | 70.2 µM | > 100 µM | 65.6 µM | 49.5 µM | > 100 µM | –
COc1cc2c(cc1O)C[C@@H](Cc1ccc(O)cc1)CO2 | 63 µM | 17.5 µM | 19.1 µM | 37.8 µM | 22.2 µM | 75.4 µM | –
COc1ccc(C[C@@H]2COc3cc(O)cc(O)c3C2=O)cc1 | – | > 100 µM | > 100 µM | > 100 µM | 30.6 µM | 64.3 µM | > 100 µM
COc1cc2cc(Cc3ccc(O)cc3)c(=O)oc2cc1O | 86.7 µM | 40.3 µM | 88.1 µM | 69.5 µM | 61.8 µM | > 100 µM | –
Oc1ccc(C[C@H]2COc3cc(O)ccc3C2)cc1 | 79 µM | 79.6 µM | > 100 µM | > 100 µM | 44.5 µM | > 100 µM | –
COc1c(O)cc2c(c1O)C(=O)[C@H](Cc1ccc(O)cc1)CO2 | >100 µM | 96.2 µM | > 100 µM | > 100 µM | 89.5 µM | > 100 µM | –
O=C1c2c(O)cc(O)cc2OC[C@H]1Cc1ccc(O)cc1 | >100 µM | > 100 µM | > 100 µM | > 100 µM | 57.8 µM | > 100 µM | –
O=C1c2ccc(O)cc2OC[C@H]1Cc1ccc(O)cc1 | >100 µM | > 100 µM | > 100 µM | > 100 µM | 69.3 µM | 99.6 µM | –
COc1cc(O)c(C)c2c1CC[C@H](c1ccc(O)cc1)O2 | 70.1 µM | 37 µM | 35.5 µM | 74 µM | 59.1 µM | 89.1 µM | –
COc1ccc2c(c1)O[C@H](c1ccc(O)cc1)CC2 | 74 µM | > 100 µM | > 100 µM | > 100 µM | 52.8 µM | 40.8 µM | –
COc1ccc(CCC(=O)c2ccc(O)cc2)c(O)c1 | >100 µM | > 100 µM | 12 µM | 46.1 µM | 81.4 µM | 57.8 µM | –
O=C(/C=C/c1ccccc1O)c1ccc(O)cc1O | >100 µM | 40.4 µM | 89.9 µM | 89.1 µM | 28.9 µM | > 100 µM | –
O=C(CCc1ccc(O)cc1O)c1ccc(O)cc1 | >100 µM | > 100 µM | > 100 µM | > 100 µM | > 100 µM | > 100 µM | –
COc1cc(O)ccc1C(=O)/C=C/c1ccc(O)cc1 | >100 µM | 26.7 µM | 66.5 µM | 33.3 µM | 14.1 µM | 49.9 µM | –
COc1ccc(CCC(=O)c2ccc(O)cc2)c(OC)c1 | 83.2 µM | > 100 µM | 89.5 µM | > 100 µM | 32.2 µM | 55.5 µM | –
COc1cc(O)cc(OC)c1CCC(=O)c1ccc(O)cc1 | 69.7 µM | 67.2 µM | 42.9 µM | 49 µM | 40.2 µM | 84.4 µM | –
COc1cc(O)cc(/C=C/c2ccc(O)cc2)c1 | 71.4 µM | 89.1 µM | 91.8 µM | 48.4 µM | 35.8 µM | > 100 µM | –
O=C(/C=C/c1ccccc1)c1ccc(O)cc1O [2',4'-DIHYDROXYCHALCONE] | 19 µM | 17 µM | 23.2 µM | 24.4 µM | 4.71 µM | > 100 µM | –
COc1cccc2c1C(=O)c1c(O)c3c(c(O)c1C2=O)C[C@@](O)(C(=O)CO)C[C@@H]3O[C@H]1C[C@H](N)[C@H](O)[C@H](C)O1 [DOXORUBICIN] | – | 0.41 µM | 0.84 µM | – | 3.12 µM | 3.07 µM | –
O=c1[nH]cc(F)c(=O)[nH]1 [FLUOROURACIL] | – | 8.58 µM | 5.91 µM | 0.44 µM | 0.41 µM | 7.39 µM | –
COc1cc(C(O)C(O)CO)ccc1O (centres undefined) [GUAIACYL GLYCEROL] | >100 µM | > 100 µM | > 100 µM | > 100 µM | 96.9 µM | > 100 µM | –
O=C(O)c1ccc(O)cc1 [PARABEN] | >100 µM | > 100 µM | > 100 µM | 36.2 µM | 33.3 µM | 63.3 µM | –
O=C1C[C@@H](c2ccccc2)Oc2cc(O)cc(O)c21 [PINOCEMBRIN] | 72.9 µM | 72.8 µM | > 100 µM | > 100 µM | 71 µM | > 100 µM | –
COc1cc(/C=C/c2ccc(O)cc2)cc(OC)c1 [PTEROSTILBENE] | 44.4 µM | 93.4 µM | 71.7 µM | 9.43 µM | 2.96 µM | 15.9 µM | –
Oc1ccc([C@H]2CCc3ccc(O)cc3O2)cc1 [TUPICHINOL C] | >100 µM | 50.1 µM | 94 µM | 93.4 µM | 43.9 µM | > 100 µM | –
